Screening data from PubChem BioAssay.
Yeast life ext: extends the lifespan of yeast | S. cerevisiae growth with nicotinamide, OD615; deaD strain in restrictive glucose medium | inhibition of the nicotinamide effect, % at 10 µM | actives 0.68% (n = 130,000);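 active = inhibition above a set limit, placed 3 SD over the median of all compounds, cut at about 26% in these data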;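 note: 0% = nicotinamide-treated wells and 100% = cells grown without nicotinamide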
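assay system = DeaD-strain S. cerevisiae | buffer or medium = restrictive glucose medium | reagent = 1.5 mM nicotinamide | compound = 10 µM single point, 0.25% DMSO | incubation = 48 h compound exposure at 30 °C, humidified | signal = OD615 measurement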
Measles CPE: protection of cells from measles virus; Measles virus-infected cells, CPE protection, absorbance; protection (pct of control), % at 4 µM; actives 1.5% (n = 140,000); in the data active = protection mostly above about 24%, no sharp cut-off; inactive = mostly below about 26%
Yeast growth inh: chemicals that inhibit yeast BB579 growth in restrictive medium (lifespan-shortening candidates); S. cerevisiae BB579 growth, OD615, 48 h; inhibition, % at 10 µM; actives 0.51% (n = 140,000);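 active = inhibition above a set limit, 3 SD over the mean compound inhibition, cut at about 44% in these data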
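Test system: DeaD yeast strain BB579 / Buffer or medium: restrictive glucose-based CSMM-D medium / Doses: single 10 µM dose / Schedule: 4 h cell preincubation, 48 h compound exposure, 30 °C humidified / Technique: culture absorbance at 615 nm / Controls: amphotericin B positive control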
RAM inhibit: blocks the yeast RAM network; S. cerevisiae dse1pr::URA3 reporter, 5-FOA growth OD615, 2 d; analog-sensitive cbk1-as2 kinase mutant strain; inhibition, % at 50 µM; actives 1.8% (n = 190,000); AID 868;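 active = inhibition above a set limit, 3 SD over mean compound inhibition, cut at about 8.4% in these data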;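 note: 0% = DMSO-only wells with no growth and 100% = 10 µM 1-NA-PP1 full growth; inhibition rescues growth on 5-FOA so higher OD means more RAM inhibition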
Numbers without * were called inactive; . = not tested or not shown. An excerpt weighted towards active compounds, which were near 3.8% of everything screened.

SMILES | Yeast life ext | Measles CPE | Yeast growth inh | RAM inhibit
Cc1ccc(C(=O)OCn2ncc(Cl)c(Cl)c2=O)cc1 | -12.0 | 1.1 | 86.2* | -1.6
O=C(NNC(=O)c1cccnc1SCc1cccc([N+](=O)[O-])c1)c1ccccn1 | 0.3 | 3.1 | -20.7 | 2.1
Cc1nc(-c2ccncc2)sc1C(=O)Nc1ccc(Cl)cc1 | . | . | . | 0.0
CC1(C)NC(=O)N(CCCOc2ccc(Br)cc2Cl)C1=O | -31.0 | 56.8* | -26.2 | -0.4
CCc1nnc(NS(=O)(=O)c2ccc(NC(=O)/C=C/c3ccccc3Cl)cc2)s1 | . | . | . | 8.8*
CCO/C(C)=N/n1c2nc3ccccc3nc2c2c(=O)n(Cc3ccccc3Cl)c(C)nc21 | 12.1 | 7.2 | -24.0 | 8.6*
Cn1nnnc1SCCNCC#Cc1ccccc1 | 113.9* | 4.1 | -14.0 | 1.2
CCC(=O)Nc1cccc(-n2nnnc2SCC(=O)N2CCCCC2)c1 | . | . | . | 1.8
CN(C)c1nc(C=C(C#N)C#N)c(Cl)n1-c1ccc(F)cc1 | . | . | . | 1.1
COc1ccccc1N1CCN(Cc2cc(Br)c(O)c3ncccc23)CC1 | -15.6 | 2.2 | 96.6* | -1.0
Cc1cc(Nc2ccc(O)cc2)n2c(nc3ccccc32)c1C#N | . | . | . | 9.1*
Cc1cc(C)cc(-n2cc(C(=O)O)c(=O)cc2C)c1 | . | . | . | 0.1
CCCCCN1CSC(=S)N(Cc2ccccc2)C1 | 27.4* | 3.9 | 25.6 | -0.2
COc1cccc(NC(=O)CSc2nnc(-c3cc(C)n(-c4ccccc4)c3C)o2)c1 | -1.0 | 5.4 | -24.3 | 9.3*
CCn1c(CCCOc2ccc(Cl)cc2Cl)nnc1SCC(=O)Nc1cc(F)ccc1C | 7.0 | 3.9 | -33.2 | 4.7
COc1ccc(N=C2S/C(=C\c3ccc(C)o3)C(=O)N2CC(C)C)cc1 | 53.6 | 9.5 | -12.3 | 10.6*
Cc1ccc(-c2csc3ncnc(NS(=O)(=O)c4ccc(Cl)cc4)c23)cc1 | 6.4 | 24.8 | -32.5 | 9.2*
Cc1cc2cc(CNS(=O)(=O)c3ccc4ccccc4c3)ccc2n1C | -4.3 | 8.4 | -12.6 | 3.8
CCCCCOC(=O)Cc1c(O)c2ccccc2[nH]c1=O | -7.7 | 4.2 | -34.6 | 3.1
CCCOc1ccc(C(C)=O)cc1CSCCC#N | -5.3 | 40.0* | -10.6 | 1.0
Cc1ccc(CN2CC34C=CC(O3)C(C(=O)NCc3ccco3)C4C2=O)cc1 (stereo not drawn) | -5.8 | 30.5* | -27.7 | -0.8
COC(=O)/C=C1/N/C(=N\c2nc(C)cc(C)n2)N(c2ccc(Cl)cc2)C1=O | -1.6 | 17.0 | -23.7 | 0.5
Cc1ccc(O)c(C(CC(=O)N2CCCC2)c2ccccc2)c1 (stereo not drawn) | 1.4 | 29.4* | -26.9 | -1.1
COc1cc(SC)ccc1C(=O)Nc1ncc(Cl)cc1Cl | . | . | . | 3.5
CCC(=O)N1CCN(c2ccc(OC)cc2[N+](=O)[O-])CC1 | -7.3 | 14.2 | -19.2 | 0.8
SMILES | Yeast life ext | Measles CPE | Yeast growth inh | RAM inhibit
CC(=O)Nc1cccc(NC(=O)c2cc(-c3cccnc3)nc3ccc(Cl)cc23)c1 | . | . | . | 9.3*
CC(=O)C(C(C)=O)c1c(Cl)c(O)c(O)c2c(C(=O)c3ccccc3)coc12 | 36.8* | 0.2 | -32.1 | 6.2
CC/C(C)=N/Nc1cccc([N+](=O)[O-])c1 | -9.1 | 11.2 | 97.8* | -0.2
O=[N+]([O-])c1ccc(C(O)C23CN4CN(CN(C4)C2)C3)cc1 (stereo not drawn) | . | . | . | 0.4
O=S(=O)(Nc1nc2cc3c(cc2nc1Cl)OCCO3)c1ccccc1 | . | . | . | 0.2
COC(=O)c1ccccc1NC(=S)NC(=O)c1cccc2ccccc12 | -5.0 | 58.5* | -34.0 | 6.7
CS(=O)(=O)N(Cc1ccc(Cl)cc1)c1ccc(C(=O)NCCC2=CCCCC2)cc1 | -10.9 | 8.3 | -28.1 | 9.8*
COc1ccc(Cc2nn3c(-c4ccccc4Br)nnc3s2)cc1 | -18.0 | 14.6 | -33.0 | 1.1
O=C(O)CCCC(=O)Nc1ccccc1C(=O)N1CCOCC1 | . | . | . | 1.5
CC(C)CC(=O)Nc1ccc(N2CCOCC2)cc1 | -16.1 | 10.3 | 6.9 | 0.5
Cc1ccc2cc(C)c3nnc(SCC(=O)c4cccs4)n3c2c1C | -4.8 | 7.3 | -61.3 | 2.4
COc1ccc(Nc2nnc(SCC3CCCCO3)s2)cc1 (stereo not drawn) | . | . | . | 0.4
C/C(=N\Nc1nc2c(s1)CCCC2)c1ccccc1 | -19.3 | 11.3 | 62.9* | -0.4
N#Cc1c(NC(=O)CCn2cnc3ccccc3c2=O)oc(-c2ccccc2)c1-c1ccccc1 | -10.2 | 16.5 | -71.0 | 8.0
O=Cc1ccnc(-c2ccc(OC(=O)c3ccco3)cc2)n1 | . | . | . | 1.1
O=C(/C=C/c1ccc(N2CCC(c3ccccc3)=N2)cc1)c1ccccc1 | . | . | . | 11.0*
COCCNC(=O)COc1ccc(C)cc1C(=O)c1cc(C#N)c(=O)n(C2CC2)c1 | . | . | . | 2.6
CCOc1ccc(-c2nn(-c3ccccc3)cc2/C=C2\SC(=S)N(C3CCS(=O)(=O)C3)C2=O)cc1 (stereo not drawn) | 0.2 | 11.7 | -54.7 | 9.3*
O=C(Nc1nc2c(s1)CCCC2)c1cccs1 | -10.5 | 6.1 | -8.9 | 0.7
O=C(Nc1cccn(Cc2c(Cl)cccc2Cl)c1=O)c1ccc(Cl)cc1Cl | -2.6 | 3.7 | -7.4 | 5.3
CN1CCN(Cc2ccc(-c3ccc(Cl)cc3)o2)CC1 | -7.3 | 13.7 | -37.2 | -0.2
O=C(O)CCCNc1ccc(S(=O)(=O)N2CCCCC2)cc1 | . | . | . | 2.5
O=C(COC(=O)Cc1ccc(S(=O)(=O)N2CCCCC2)s1)Nc1ccc2c(c1)OCO2 | -14.8 | 5.1 | -29.8 | 9.4*
Cc1ccc(C(=O)NC(=S)Nc2nc(-c3cccc([N+](=O)[O-])c3)cs2)c(Cl)c1 | . | . | . | 1.4
COCCNC(=O)C1(C)C=CC2(CCCCC2)N1C(=O)c1ccccc1 (stereo not drawn) | 2.7 | 21.7* | -53.3 | -0.4
SMILES | Yeast life ext | Measles CPE | Yeast growth inh | RAM inhibit
C=CCn1c(CCCOc2ccc(Cl)cc2Cl)nnc1SCC(=O)Nc1nccs1 | -0.4 | 25.1 | -61.7 | 8.9*
Cc1cc2c(c(=O)o1)C(C13C=CC(CC1)C3)C(C#N)=C(N)O2 (stereo not drawn) | -14.2 | 31.3* | -31.4 | 0.2
O=C(N/N=C/c1ccc(F)cc1)c1c(O)c2ccccc2[nH]c1=O | 57.2* | 0.4 | -8.4 | 0.1
COc1cc(/C=N/NC(=O)CN2CCCCC2)ccc1OCc1ccccc1 | -4.9 | 33.6* | 2.7 | -0.3
CN1CCN(C(=O)c2ccc3c(=O)n(Cc4ccco4)c(=S)[nH]c3c2)CC1 | -11.2 | 23.8 | -65.8 | -0.2
O=C(NCC1CCCO1)c1c(O)c2cccc3c2n(c1=O)CCC3 (stereo not drawn) | 16.7 | 6.1 | -12.1 | 2.9
Cc1ccc(NC(=O)CCC(=O)NNC(=O)c2ccco2)c(C)c1 | -6.8 | 25.3* | -2.6 | -1.1
O=C(c1ccco1)N1CCN(c2ncnc3c2nnn3Cc2ccccc2Cl)CC1 | . | 4.7 | -27.9 | -0.9
O=C(COc1ccccc1)c1cn(CC(=O)N2CCCC2)c2ccccc12 | . | . | . | 0.7
